Assay [1] addresses Somatostatin receptor type 5 (Homo sapiens, UniProt P35346). The experiment in a line: The compound was tested for binding affinity against human Somatostatin receptor type 5. In a few lines: (§1)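 Membranes from CHO-K1 cells transfected with the cloned human receptor. Terminated by filtration on PEI-soaked GF/C filters. Nonspecific binding defined with 1.0 μM SRIF. Mean ± SEM; single values are from one experiment.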

The target of assay [2] is Somatostatin receptor type 1 (Homo sapiens, UniProt P30872). The experiment in a line: The compound was tested for binding affinity against human Somatostatin receptor type 1. The essentials:
as §1

In assay [3] the target is Somatostatin receptor type 3 (Homo sapiens, UniProt P32745). The experiment in a line: The compound was tested for binding affinity against human Somatostatin receptor type 3. In a few lines:
(§2)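 CHO-K1 cells stably transfected (calcium phosphate) with cloned human sst3 or sst4. Membranes made in ice-cold 50 mM Tris-HCl, resuspended in 10 mM Tris-HCl, then incubated 30 min at 37 °C with 0.05 nM [125I]Tyr11-SRIF in HEPES pH 7.4 with BSA, MgCl2 and protease inhibitors. Filtered on GF/C; nonspecific binding with 1.0 µM SRIF. Mean ± SEM, or one experiment.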

In assay [4] the target is Somatostatin receptor type 4 (Homo sapiens, UniProt P31391). Briefly: The compound was tested for binding affinity against human Somatostatin receptor type 4. The essentials:
as §2

Assay [5] concerns the target Somatostatin receptor type 2 (Homo sapiens, UniProt P30874). The experiment in a line: The compound was tested for binding affinity against human Somatostatin receptor type 2. The essentials:
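Membranes from CHO-K1 cells transfected with the cloned human sst2. Incubated 30 min at 37 °C with 0.05 nM [125I]MK-678 in HEPES pH 7.4 with BSA, MgCl2, Trasylol, bacitracin and PMSF. Filtration on PEI-soaked GF/C filters. Nonspecific binding defined with 1.0 μM SRIF. Mean ± SEM; single values are from one experiment.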

Bridge positions count the residues as written; N and C are the ends. Square brackets hold non-standard residues; d marks the D form. Peptide text beside a SMILES is read from it. Phe(4-F) = N[C@@H](Cc1ccc(F)cc1)C(=O)O; 2Nal = N[C@@H](Cc1ccc2ccccc2c1)C(=O)O; Bta = N[C@@H](Cc1csc2ccccc12)C(=O)O; 3Pal = N[C@@H](Cc1cccnc1)C(=O)O; Tle = CC(C)(C)[C@H](N)C(=O)O Where only a bound is given, the exact number is not on record here.

Chain of Somatostatin receptor type 2 (P30874 whole entry): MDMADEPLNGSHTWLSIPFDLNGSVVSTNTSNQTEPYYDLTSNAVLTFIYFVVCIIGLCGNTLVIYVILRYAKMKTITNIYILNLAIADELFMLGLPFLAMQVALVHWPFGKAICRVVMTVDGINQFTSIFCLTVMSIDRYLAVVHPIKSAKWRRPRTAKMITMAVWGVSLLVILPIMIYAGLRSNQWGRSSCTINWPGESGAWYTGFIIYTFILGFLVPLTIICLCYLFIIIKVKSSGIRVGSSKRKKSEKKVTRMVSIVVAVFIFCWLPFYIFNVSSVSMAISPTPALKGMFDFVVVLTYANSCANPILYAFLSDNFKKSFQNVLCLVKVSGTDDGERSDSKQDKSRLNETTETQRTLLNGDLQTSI
Chain of Somatostatin receptor type 1 (P30872 whole entry): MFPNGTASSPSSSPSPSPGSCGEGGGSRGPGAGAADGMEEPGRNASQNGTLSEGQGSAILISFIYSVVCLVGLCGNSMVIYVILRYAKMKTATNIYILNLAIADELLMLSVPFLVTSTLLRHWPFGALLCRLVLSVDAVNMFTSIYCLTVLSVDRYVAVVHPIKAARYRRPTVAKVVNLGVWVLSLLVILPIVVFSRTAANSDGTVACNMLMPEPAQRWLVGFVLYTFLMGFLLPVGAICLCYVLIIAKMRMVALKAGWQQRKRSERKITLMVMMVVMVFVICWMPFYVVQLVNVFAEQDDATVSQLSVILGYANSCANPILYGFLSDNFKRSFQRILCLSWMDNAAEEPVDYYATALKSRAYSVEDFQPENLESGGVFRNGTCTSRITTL
Chain of Somatostatin receptor type 5 (P35346 whole entry): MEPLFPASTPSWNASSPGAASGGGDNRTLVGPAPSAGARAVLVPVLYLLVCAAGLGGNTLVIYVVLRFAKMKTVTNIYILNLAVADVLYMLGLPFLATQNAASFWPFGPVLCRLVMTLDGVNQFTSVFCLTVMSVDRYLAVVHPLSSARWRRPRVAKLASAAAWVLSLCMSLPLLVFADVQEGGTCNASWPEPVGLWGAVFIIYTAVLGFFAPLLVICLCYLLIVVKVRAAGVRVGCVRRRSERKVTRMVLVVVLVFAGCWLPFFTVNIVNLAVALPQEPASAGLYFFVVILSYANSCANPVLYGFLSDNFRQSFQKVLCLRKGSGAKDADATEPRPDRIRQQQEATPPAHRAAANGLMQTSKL
Chain of Somatostatin receptor type 3 (P32745 whole entry): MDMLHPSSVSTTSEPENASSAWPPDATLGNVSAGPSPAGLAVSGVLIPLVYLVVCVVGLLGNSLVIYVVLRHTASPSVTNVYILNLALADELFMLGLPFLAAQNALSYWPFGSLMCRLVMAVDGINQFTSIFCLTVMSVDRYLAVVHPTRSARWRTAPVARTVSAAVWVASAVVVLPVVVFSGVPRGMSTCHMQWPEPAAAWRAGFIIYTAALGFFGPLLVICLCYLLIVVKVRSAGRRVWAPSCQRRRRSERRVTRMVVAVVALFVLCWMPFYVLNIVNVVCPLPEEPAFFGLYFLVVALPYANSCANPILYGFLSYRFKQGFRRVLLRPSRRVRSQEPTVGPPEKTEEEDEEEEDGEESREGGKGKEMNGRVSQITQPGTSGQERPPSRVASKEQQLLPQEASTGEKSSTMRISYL
Chain of Somatostatin receptor type 4 (P31391 whole entry): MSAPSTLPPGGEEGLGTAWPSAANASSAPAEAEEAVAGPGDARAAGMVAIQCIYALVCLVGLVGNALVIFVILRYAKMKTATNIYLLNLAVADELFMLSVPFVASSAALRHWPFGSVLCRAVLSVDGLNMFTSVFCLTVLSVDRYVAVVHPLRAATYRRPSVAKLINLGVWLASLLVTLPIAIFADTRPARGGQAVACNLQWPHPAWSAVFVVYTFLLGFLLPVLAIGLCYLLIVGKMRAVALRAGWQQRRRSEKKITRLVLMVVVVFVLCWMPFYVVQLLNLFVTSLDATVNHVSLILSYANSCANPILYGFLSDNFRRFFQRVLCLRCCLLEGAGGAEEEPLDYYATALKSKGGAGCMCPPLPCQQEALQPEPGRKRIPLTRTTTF

The Ki is the dissociation constant of the complex between target and ligand, obtained from inhibition or displacement. Read a high Ki as a looser hold on the target. `CC(C)[C@@H]1NC(=O)[C@H](CCCCN)NC(=O)[C@@H](Cc2c[nH]c3ccccc23)NC(=O)[C@H](Cc2csc3ccccc23)NC(=O)[C@H](NC(=O)[C@@H](N)Cc2ccc3ccccc3c2)CSSC[C@@H](C(=O)N[C@@H](Cc2ccc3ccccc3c2)C(N)=O)NC1=O` (H-[2Nal][dC][Bta][dW]KVC[2Nal]-NH2; disulfide 2-7): the Ki in assay [1] is 1400 nM; in assay [2] it was more than 1000 nM; in assay [3], 709 nM; in assay [4] it was more than 1000 nM; in assay [5] it was 418 nM.

For the compound `CC(C)[C@@H]1NC(=O)[C@H](CCCCN)NC(=O)[C@@H](Cc2c[nH]c3ccccc23)NC(=O)[C@H](Cc2ccc(O)cc2)NC(=O)[C@H](NC(=O)[C@@H]2Cc3ccccc3CN2)CSSC[C@@H](C(=O)N2Cc3ccccc3C[C@H]2C(N)=O)NC1=O`, the Ki in assay [1] is more than 1000 nM; in assay [2], 1030 nM; in assay [3] it was 802 nM; in assay [4], more than 1000 nM; in assay [5], 345 nM.

`CC(C)C[C@@H]1NC(=O)[C@H](CCCCN)NC(=O)[C@@H](Cc2c[nH]c3ccccc23)NC(=O)[C@H](Cc2cccnc2)NC(=O)[C@H](NC(=O)[C@@H](N)Cc2ccc3ccccc3c2)CSSC[C@@H](C(=O)N[C@@H](Cc2ccc3ccccc3c2)C(N)=O)NC1=O`: the Ki in assay [1] was 968 nM; in assay [2], 415 nM; in assay [3] it was 243 nM; in assay [4], 728 nM; in assay [5], 543 nM.

As for `CC(C)[C@@H]1NC(=O)[C@H](CCCCN)NC(=O)[C@@H](Cc2c[nH]c3ccccc23)NC(=O)[C@H](Cc2cccnc2)NC(=O)[C@H](NC(=O)[C@@H](N)Cc2ccc(Br)cc2)CSSC[C@@H](C(=O)N[C@@H](Cc2ccc(Br)cc2)C(N)=O)NC1=O`, the Ki in assay [1] stood at 66 nM; in assay [2], 374 nM; in assay [3], 57 nM; in assay [4], 3310 nM; in assay [5], 16 nM.

With `CC(C)[C@@H]1NC(=O)[C@H](CCCCN)NC(=O)[C@@H](Cc2c[nH]c3ccccc23)NC(=O)[C@H](Cc2cccnc2)NC(=O)[C@H](NC(=O)[C@@H](N)Cc2ccc(C#N)cc2)CSSC[C@@H](C(=O)N[C@@H](Cc2ccc(C#N)cc2)C(N)=O)NC1=O`, the inhibition constant (Ki) in assay [1] is 304 nM; in assay [2] it was more than 1000 nM; in assay [3] it was 103 nM; in assay [4], more than 1000 nM; in assay [5], 99 nM.

Consider `CC(C)(C)[C@@H]1NC(=O)[C@H](CCCCN)NC(=O)[C@@H](Cc2c[nH]c3ccccc23)NC(=O)[C@H](Cc2cccnc2)NC(=O)[C@H](NC(=O)[C@H](N)Cc2ccc(Cl)cc2)CSSC[C@@H](C(=O)N[C@H](Cc2ccc(Cl)cc2)C(N)=O)NC1=O`, for which the inhibition constant Ki in assay [1] was 153 nM; in assay [2], more than 1000 nM; in assay [3], 1190 nM; in assay [4], 2880 nM; in assay [5] it was 56 nM.

As to `CC(C)[C@@H]1NC(=O)[C@H](CCCCN)NC(=O)[C@@H](Cc2c[nH]c3ccccc23)NC(=O)[C@H](Cc2cccnc2)NC(=O)[C@H](NC(=O)[C@@H](N)Cc2cccc(F)c2)CSSC[C@@H](C(=O)N[C@@H](Cc2cccc(F)c2)C(N)=O)NC1=O`, the Ki was 748 nM in assay [1]; 82 nM in assay [2]; 495 nM in assay [3]; more than 1000 nM in assay [4]; 117 nM in assay [5].

Take `CC(C)[C@H]1NC(=O)[C@H](CCCCN)NC(=O)[C@@H](Cc2c[nH]c3ccccc23)NC(=O)[C@H](Cc2c[nH]cn2)NC(=O)C(NC(=O)[C@@H](N)Cc2ccccc2F)CSSCC(C(=O)N[C@@H](Cc2ccccc2F)C(N)=O)NC1=O` (stereo in doubt): the inhibition constant (Ki) in assay [1] was 972 nM; in assay [2], 37 nM; in assay [3], 382 nM; in assay [4], more than 1000 nM; in assay [5], 176 nM.

As for `CC(C)[C@@H]1NC(=O)[C@H](CCCCN)NC(=O)[C@@H](Cc2c[nH]c3ccccc23)NC(=O)[C@H](Cc2ccc(O)c(I)c2)NC(=O)C(NC(=O)[C@@H](N)Cc2ccc3ccccc3c2)CSSCC(C(=O)N[C@@H](Cc2ccc3ccccc3c2)C(N)=O)NC1=O` (stereo in doubt), the Ki was 468 nM in assay [1]; more than 1000 nM in assay [2]; 482 nM in assay [3]; more than 1000 nM in assay [4]; 194 nM in assay [5].

As to `CC(C)[C@H]1NC(=O)[C@H](CCCCN)NC(=O)[C@@H](Cc2c[nH]c3ccccc23)NC(=O)[C@H](Cc2c[nH]cn2)NC(=O)C(NC(=O)[C@@H](N)Cc2ccc(F)cc2)CSSCC(C(=O)N[C@@H](Cc2ccc(F)cc2)C(N)=O)NC1=O` (stereo in doubt), the Ki was found to be 173 nM in assay [1]; 1950 nM in assay [2]; 269 nM in assay [3]; 847 nM in assay [4]; 31 nM in assay [5].

Turning to `C[C@@H](O)[C@@H]1NC(=O)[C@H](CCCCN)NC(=O)[C@@H](Cc2c[nH]c3ccccc23)NC(=O)[C@@H](Cc2ccccn2)NC(=O)C(NC(=O)[C@@H](N)Cc2ccc(Cl)cc2)CSSCC(C(=O)N[C@@H](Cc2ccc3ccccc3c2)C(N)=O)NC1=O` (stereo in doubt), the inhibition constant Ki is 70 nM in assay [1]; 1030 nM in assay [2]; 53 nM in assay [3]; more than 1000 nM in assay [4]; 14 nM in assay [5].

For the compound `CC(C)[C@@H]1NC(=O)[C@H](CCCCN)NC(=O)[C@@H](Cc2c[nH]c3ccccc23)NC(=O)[C@H](Cc2cccnc2)NC(=O)[C@H](NC(=O)[C@H](N)Cc2ccc(F)cc2)CSSC[C@@H](C(=O)N[C@H](Cc2ccc(F)cc2)C(N)=O)NC1=O`, the Ki in assay [1] is 694 nM; in assay [2], more than 1000 nM; in assay [3] it was 838 nM; in assay [4], more than 1000 nM; in assay [5], 106 nM.

As for `C[C@@H]1NC(=O)[C@H](CCCCN)NC(=O)[C@@H](Cc2c[nH]c3ccccc23)NC(=O)[C@H](Cc2cccnc2)NC(=O)[C@H](NC(=O)[C@@H](N)Cc2ccc3ccccc3c2)CSSC[C@@H](C(=O)N[C@@H](Cc2ccc3ccccc3c2)C(N)=O)NC1=O`, the Ki in assay [1] is 1860 nM; in assay [2], 1200 nM; in assay [3], 379 nM; in assay [4], more than 1000 nM; in assay [5], 203 nM.

Take `CC(C)[C@@H]1NC(=O)[C@H](CCCCN)NC(=O)[C@@H](Cc2c[nH]c3ccccc23)NC(=O)[C@H](Cc2cccnc2)NC(=O)[C@H](NC(=O)[C@@H](N)Cc2ccc3ccccc3c2)CSSC[C@@H](C(=O)N[C@@H](Cc2ccc(F)cc2)C(N)=O)NC1=O`: the inhibition constant Ki in assay [1] was 376 nM; in assay [2], 1060 nM; in assay [3], 166 nM; in assay [4] it was more than 1000 nM; in assay [5], 69 nM.

Take `CC(C)(C)[C@@H]1NC(=O)[C@H](CCCCN)NC(=O)[C@@H](Cc2c[nH]c3ccccc23)NC(=O)[C@H](Cc2cccnc2)NC(=O)[C@H](NC(=O)[C@@H](N)Cc2ccc(F)cc2)CSSC[C@@H](C(=O)N[C@@H](Cc2ccc3ccccc3c2)C(N)=O)NC1=O` (H-[Phe(4-F)][dC][3Pal][dW]K[Tle]C[2Nal]-NH2; disulfide 2-7): the inhibition constant (Ki) in assay [1] was 535 nM; in assay [2], more than 1000 nM; in assay [3] it was 231 nM; in assay [4], more than 1000 nM; in assay [5], 26 nM.

For `CC(C)[C@@H]1NC(=O)[C@H](CCCCN)NC(=O)[C@@H](Cc2c[nH]c3ccccc23)NC(=O)[C@H](Cc2cccnc2)NC(=O)[C@H](NC(=O)[C@@H](N)Cc2ccc(F)cc2)CSSC[C@@H](C(=O)N[C@@H](Cc2ccc3ccccc3c2)C(N)=O)NC1=O`, the Ki in assay [1] is 287 nM; in assay [2], 484 nM; in assay [3] it was 271 nM; in assay [4] it was more than 1000 nM; in assay [5], 35 nM.

The record behind these values is ChEMBL document CHEMBL1132220 (J Med Chem, 1999).
